Several values for one entry are separate records, joined by “and”; a condition that tells them apart may be missing. Equal entries are not always repeated. Square brackets hold non-standard residues; d marks the D form. Peptide text beside a SMILES is read from it. * marks the point of attachment. Ala(cPent) = N[C@@H](CC1CCCC1)C(=O)O; Cbz = O=C(OCc1ccccc1)*
Legend:
APC‒Asef = molecular target: T1, APC‒Asef (Homo sapiens, UniProt P25054); assay: Fluorescence-polarization; assay type: binding; details: for inhibition at 400 µM: read-out: Inhibitory activity (inhibition rate %), at 400 μmol/L
T1 sequence (P25054 303-739): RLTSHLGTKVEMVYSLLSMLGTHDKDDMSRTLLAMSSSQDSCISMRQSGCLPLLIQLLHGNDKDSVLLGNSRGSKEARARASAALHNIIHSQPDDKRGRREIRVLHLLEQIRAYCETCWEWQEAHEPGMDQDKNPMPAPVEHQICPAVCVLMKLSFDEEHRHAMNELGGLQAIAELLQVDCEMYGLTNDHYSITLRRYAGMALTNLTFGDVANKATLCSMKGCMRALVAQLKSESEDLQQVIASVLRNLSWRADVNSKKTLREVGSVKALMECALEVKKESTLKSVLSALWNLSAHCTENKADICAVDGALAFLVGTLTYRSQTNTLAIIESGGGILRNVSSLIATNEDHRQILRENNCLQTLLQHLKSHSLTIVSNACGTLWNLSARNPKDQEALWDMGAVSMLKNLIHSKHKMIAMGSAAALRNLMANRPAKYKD

SW480 cells [1] = assay: Wound healing assay; assay type: cell-based; details: 20 μmol/L, 48 h
Method in brief: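 SW480 cells (1 × 10⁶) grown to confluence at 37 °C, 5% CO₂, then scratched and PBS-washed. Cells cultured in 1% FBS medium with test compound (20 μmol/L) or DMSO. Wound imaged at scratching and after 48 h. Migration expressed relative to DMSO group, mean ± SD of n = 3 independent experiments.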

SW480 cells [2] = assay: Transwell migration assay; assay type: cell-based; details: 20 μmol/L, 72 h
Method in brief: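 SW480 cells seeded at 1.5 × 10⁵ per insert in serum-free medium, with complete medium below. Test compound (20 μmol/L) or DMSO added to both chambers for 72 h. Nonmigrated cells swabbed off; migrated cells crystal-violet stained and counted. Counts normalized to DMSO-treated mean, n = 3 independent experiments, mean ± SD.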

APC‒Asef interaction [3] = molecular target: T2, APC‒Asef interaction (Homo sapiens, UniProt P25054); assay: Co-IP of exogenous HA-APC and FLAG-Asef in treated HEK293T cells; assay type: cell-based; details: 20 μmol/L, 48 h
T2 sequence (P25054 303-876): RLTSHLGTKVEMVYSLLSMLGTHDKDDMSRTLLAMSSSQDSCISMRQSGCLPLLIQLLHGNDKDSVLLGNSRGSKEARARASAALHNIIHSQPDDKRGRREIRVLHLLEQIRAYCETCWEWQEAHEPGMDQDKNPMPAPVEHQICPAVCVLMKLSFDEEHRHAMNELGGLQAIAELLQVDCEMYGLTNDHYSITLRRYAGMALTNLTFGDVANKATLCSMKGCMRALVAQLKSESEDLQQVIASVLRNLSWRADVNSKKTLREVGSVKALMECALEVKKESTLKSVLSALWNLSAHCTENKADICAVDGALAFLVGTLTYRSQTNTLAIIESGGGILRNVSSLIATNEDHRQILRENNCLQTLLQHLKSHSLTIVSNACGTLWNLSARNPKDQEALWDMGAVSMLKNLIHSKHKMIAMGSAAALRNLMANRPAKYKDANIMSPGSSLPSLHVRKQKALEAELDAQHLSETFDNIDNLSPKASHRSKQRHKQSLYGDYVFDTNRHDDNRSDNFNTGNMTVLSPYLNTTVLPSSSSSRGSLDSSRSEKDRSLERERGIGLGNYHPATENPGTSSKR
Method in brief: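 HEK293T cells transfected with HA-APC (303‒876) and Flag-Asef plasmids, then exposed to test compound at 20 μmol/L or DMSO for 48 h. Cells lysed in 0.3% NP-40 buffer (50 mmol/L Tris-HCl pH 7.5, 150 mmol/L NaCl, PMSF, NaF, Na₃VO₄, protease inhibitors). Lysate incubated with anti-FLAG magnetic beads 3 h at 4 °C. Bound protein eluted by boiling 10 min at 95 °C in loading buffer.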

SW480 cells [4] = assay: Cell cytotoxicity assay; assay type: cell-based; details: 20 μmol/L, 48 h
APC‒Asef interaction [5] = molecular target: T2, APC‒Asef interaction; assay: Co-IP of APC‒Asef in drug-treated HEK293T cell lysates; assay type: biochemical; details: AT46 0.2, 1 or 5 μmol/L, 2 h
[6] = Pharmacokinetic study in mice; assay type: in vivo; details: male, BALB/c, mouse, plasma, ip, 1 mg/kg
Method in brief: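 Male BALB/c mice (n = 3/group) dosed once i.p. at 1 mg/kg (5 mL/kg) in DMSO:Cremophor EL:10% HP-β-CD in saline (2:8:90). Blood taken from dorsal metatarsal vein predose and at 0.083–48 h. Plasma obtained by centrifugation at 4000 × g, 5 min, 4 °C. Analysed by LC‒MS/MS on C18 column with acetonitrile/water/0.1% formic acid gradient, negative MRM mode.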

[7] = IC50 ± SD, FP competition assay, three independent experiments

Compound `CC(C)C[C@H](NC(=O)[C@H](CO)NC(=O)[C@H](CCC(=O)O)NC(=O)c1ccncn1)C(=O)NCCc1ccccc1` [AT3] has an IC50 (APC‒Asef; [7]) of 323 µM and an inhibition at 400 µM (APC‒Asef) of 54.6 ± 2%.

In the case of `CC(C)C[C@H](NC(=O)[C@H](CO)NC(=O)[C@H](CCC(=O)O)NC(=O)c1ccncn1)C(=O)NCC=Cc1ccccc1` [AT4], the “Inhibitory activity (inhibition rate %)” value (APC‒Asef; at 400 μmol/L) is reported as 13.1 ± 0.7% and the inhibition at 400 µM (APC‒Asef) is reported as 13%.

With `CC(C)C[C@H](NC(=O)[C@H](CC1CC1)NC(=O)[C@H](CCC(=O)O)NC(=O)c1ccncn1)C(=O)NC1CC1c1ccccc1` (stereo partly drawn) [AT7] the IC50 (APC‒Asef; [7]) was 61.3 ± 7.2 µM.

`CC(C)C[C@H](NC(=O)[C@H](CC1CCCCC1)NC(=O)[C@H](CCC(=O)O)NC(=O)c1ccncn1)C(=O)NC1CC1c1ccccc1` (stereo partly drawn) [AT8] gave an IC50 (APC‒Asef; [7]) of 168 ± 9.5 µM.

In the case of `CC(C)C[C@H](NC(=O)[C@H](Cc1ccccc1)NC(=O)[C@H](CCC(=O)O)NC(=O)c1ccncn1)C(=O)NC1CC1c1ccccc1` (stereo partly drawn) [AT9], the IC50 (APC‒Asef; [7]) is reported as 95.4 ± 7.5 µM.

In the case of `CC(C)C[C@H](NC(=O)[C@H](Cc1ccc2ccccc2c1)NC(=O)[C@H](CCC(=O)O)NC(=O)c1ccncn1)C(=O)NC1CC1c1ccccc1` (stereo partly drawn) [AT10], the IC50 (APC‒Asef; [7]) is reported as 9.3 µM and 9.34 µM and the “fold increase in potency over AT6” value (APC‒Asef; from FP IC50) is reported as 2 fold.

Compound `CSc1nccc(C(=O)N[C@@H](CCC(=O)O)C(=O)N[C@@H](Cc2ccc3ccccc3c2)C(=O)N[C@@H](CC(C)C)C(=O)NC2CC2c2ccccc2)n1` (stereo partly drawn) [AT38] has an IC50 (APC‒Asef; pIC50, test set, Table 3, pIC50 = ‒Log [IC50 (μmol/L) × 10^−6]) of 0.708 µM.

Compound `CSc1nccc(C(=O)N[C@@H](CC(=O)O)C(=O)N[C@@H](Cc2ccc3ccccc3c2)C(=O)N[C@@H](CC(C)C)C(=O)NC2CC2c2ccccc2)n1` (stereo partly drawn) [AT41] has an IC50 (APC‒Asef; [7]) of 19.3 ± 0.58 µM.

In the case of `CSc1nccc(C(=O)N[C@@H](CCC(=O)O)C(=O)N[C@@H](CC2CCCCC2)C(=O)N[C@@H](CC(C)C)C(=O)NC2CC2c2ccccc2)n1` (stereo partly drawn) [AT42], the IC50 (APC‒Asef; [7]) is reported as 33 µM and 33.1 µM.

Compound `CSc1nccc(C(=O)N[C@@H](CCC(=O)O)C(=O)N[C@H](Cc2ccc3ccccc3c2)C(=O)N[C@@H](CC(C)C)C(=O)NC2CC2c2ccccc2)n1` (stereo partly drawn) [AT43] has an IC50 (APC‒Asef; [7]) of 127 ± 6.6 µM.

Compound `CSc1nccc(C(=O)N[C@@H](CCC(=O)O)C(=O)N[C@@H](Cc2ccc3ccccc3c2)C(=O)N[C@@H](CC(C)C)C(=O)N[C@@H]2C[C@H]2c2ccccc2)n1` [AT44] has an IC50 (APC‒Asef; [7]) of 0.48 ± 0.07 µM.

With `CSc1nccc(C(=O)N[C@@H](CCC(=O)O)C(=O)N[C@@H](Cc2ccc3ccccc3c2)C(=O)N[C@@H](CC(C)C)C(=O)N[C@H]2C[C@@H]2c2ccccc2)n1` [AT45] the IC50 (APC‒Asef; [7]) was 8.61 ± 0.12 µM.

With `CSc1ncc(Br)c(C(=O)N[C@@H](CCC(=O)O)C(=O)N[C@@H](Cc2ccc3ccccc3c2)C(=O)N[C@@H](CC(C)C)C(=O)N[C@@H]2C[C@H]2c2ccccc2)n1` [AT46] the “migration of SW480 cells, wound healing” value (SW480 cells [1]) was “no inhibition”, the “migration of SW480 cells, Transwell” value (SW480 cells [2]) was “no inhibition” and the “disruption of APC‒Asef interaction (Co-IP)” value (shortened to “disruption”) (APC‒Asef interaction [3]) was “no disrupting effect on the APC‒Asef interaction in the cell model”. For the same compound, the “survival ability (proliferative viability) of SW480 cells, CCK-8” value (SW480 cells [4]) was “did not damage the survival ability of SW480 cells”, the IC50 (APC‒Asef; [7]) was 0.11 ± 0.003 µM and the “fold increase in potency over parental MAI-400” value (APC‒Asef; from FP IC50) was 24 fold. The “disruption” value (APC‒Asef interaction [5]) was “dose-dependently attenuated the APC‒Asef interaction in cell lysates”, the AUC(0-t) [6] was 124 ± 18.4 ng·h/mL and the Cmax [6] was 60.8 ± 5.65 ng/mL. The MRT [6] was 1.96 ± 0.58 h, the Tmax [6] was 0.83 ± 0.29 h and the half-life [6] was 1.2 ± 0.5 h.

In the case of `CSc1ncc(Br)c(C(=O)N[C@@H](CCC(=O)OC(C)(C)C)C(=O)N[C@@H](Cc2ccc3ccccc3c2)C(=O)N[C@@H](CC(C)C)C(=O)N[C@@H]2C[C@H]2c2ccccc2)n1` [AT47], the “migration of SW480 cells, wound healing” value (SW480 cells [1]) is reported as “inhibited the migration of SW480 cells”, the “migration of SW480 cells, Transwell” value (SW480 cells [2]) is reported as “suppressed the migration of SW480 cells” and the “disruption” value (APC‒Asef interaction [3]) is reported as “notably diminished APC‒Asef PPI”. The “survival ability (proliferative viability) of SW480 cells, CCK-8” value (SW480 cells [4]) was “did not damage the survival ability of SW480 cells”, the inhibition at 400 µM (APC‒Asef) was 24.4% and the AUC(0-t) [6] was 4800 ± 868 ng·h/mL. It also gave a Cmax [6] of 1460 ± 119 ng/mL, an MRT [6] of 4.97 ± 1.49 h and a Tmax [6] of 1.67 ± 0.58 h. For the same compound, the half-life [6] was 11.8 ± 5.7 h.

Work on `C[C@H](NC(=O)OCc1ccccc1)C(=O)NCC(=O)N[C@@H](CCC(=O)O)C(=O)N[C@@H](C)C(=O)N[C@@H](CC1CCCC1)C(=O)N[C@@H](Cc1ccc(O)cc1)C(=O)N[C@@H](CCC(=O)O)C(N)=O` [MAI-203, reference compound] (Cbz-AGEA[Ala(cPent)]YE-NH2; N-terminus and C-terminus assumed) yielded an AUC(0-t) [6] of 52.4 ± 6.07 ng·h/mL, a Cmax [6] of 101 ± 25 ng/mL and an MRT [6] of 0.43 ± 0.07 h. It also gave a Tmax [6] of 0.25 h and a half-life [6] of 0.24 ± 0.06 h.
